Published values of several laboratories.
Lines come from different studies, so protocols differ.
Route: oral

With `Cc1cc(-c2ccnc3[nH]cc(F)c23)cc(F)c1[C@@]1(O)[C@H](C)CN(C2CCS(=O)(=O)CC2)C[C@@H]1C` the bioavailability was 37.7% (male CD-1 mouse; plasma; 3 mg/kg).
`O=C1CCC(N2Cc3cc(C4CCN(Cc5ccccc5)CC4)ccc3C2=O)C(=O)N1` (centres unmarked) has a bioavailability of 63.8% (male CD-1 mouse; plasma; 3 mg/kg).
For `COCC(=O)N1CCc2[nH]c3c(Cl)c(Cl)ccc3c2[C@@H]1C`, the bioavailability was 12.5% (C57BL/6 mouse; blood; 20 mg/kg).
`NCc1ccc(-c2nn(Cc3ccccc3)c3ccccc23)o1` gave a bioavailability of 34% (male CD-1 mouse; plasma; 10 mg/kg).
The bioavailability of `Cc1ccc(OCC(=O)N[C@@H](Cc2c[nH]c3ccccc23)C(=O)OC(C)C)cc1` is reported as 39% (male Sprague-Dawley mouse; plasma; 20 mg/kg).
`CN(C)C(=O)c1cc2cnc(Nc3ccc(-c4ccc5c(=O)cc(N6CCOCC6)oc5c4)cc3)nc2n1C1CCCC1.Cl` has a bioavailability of 29% (BALB/c mouse; plasma; 20 mg/kg).
With `FC(F)(F)CN1CC(n2cc(Oc3ccn4nc(Cl)cc4n3)cn2)C1` the bioavailability was 46% (FVB mouse; blood; single dose).
With `CCOC(=O)C1=C(CN2CCC[C@@H]2C(=O)Nc2ccc(B(O)O)cc2)NC(c2nccs2)=N[C@H]1c1ccc(F)cc1Br` the bioavailability was 10.4% (CD-1 mouse; plasma; 10 mg/kg).
For `Cc1cc(-c2ccnc3[nH]cc(F)c23)cc(F)c1[C@@]1(O)[C@H](C)CN(C(=O)CN)C[C@@H]1C`, the bioavailability was 30.7% (male CD-1 mouse; plasma; 3 mg/kg).
With `CC(C)[C@@H](CS(=O)(=O)C(C)C)N1C(=O)[C@@](C)(CC(=O)O)C[C@H](c2cccc(Cl)c2)[C@H]1c1ccc(Cl)cc1` the bioavailability was 16% (FVB mouse; plasma; 20 mg/kg; single dose).
For `C=CCn1c(=O)c2cnc(Nc3ccc(N4CCN(C)CC4)cc3)nc2n1-c1ccc2c(n1)[C@@](O)(CC)CC2`, the bioavailability was 98% (mouse; plasma; 60 mg/kg).
The bioavailability of `Oc1ccc([C@@H]2Oc3ccc(O)cc3[C@@H]3CCC[C@@H]32)cc1` is reported as 14% (male C57BL/6 mouse; plasma; 10 mg/kg).
The bioavailability of `OCc1ccc(-c2nn(Cc3ccccc3)c3ccccc23)o1` is reported as 11% (male CD-1 mouse; plasma; 10 mg/kg).
`Cc1nc2ccc(OCc3ccc(C(F)(F)F)cc3)cc2[nH]1` has a bioavailability of 35% (male BALB/c mouse; plasma; 10 mg/kg).
